Sampled rows, rich in hits. Any-hit rate of the full collection: about 3.5%.
MrgX1 allo act – human MrgX1 positive allosteric modulation, primary screen | Q96LB2 | MrgX1-HEK293, Fluo-4 calcium flux, FDSS; stronger effect = higher value | B-score at 10 µM | 310,000 compounds, 0.63% hits | AID 588675;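 active means plate-corrected calcium response at least 3 library SD above typical, normal starting fluorescence, not activating the receptor alone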;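 further: compound read alongside a low EC10 to EC30 dose of BAM8-22 agonist; peak minus trough fluorescence over baseline measured at the second addition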
Target sequence (Q96LB2 whole entry, looked up): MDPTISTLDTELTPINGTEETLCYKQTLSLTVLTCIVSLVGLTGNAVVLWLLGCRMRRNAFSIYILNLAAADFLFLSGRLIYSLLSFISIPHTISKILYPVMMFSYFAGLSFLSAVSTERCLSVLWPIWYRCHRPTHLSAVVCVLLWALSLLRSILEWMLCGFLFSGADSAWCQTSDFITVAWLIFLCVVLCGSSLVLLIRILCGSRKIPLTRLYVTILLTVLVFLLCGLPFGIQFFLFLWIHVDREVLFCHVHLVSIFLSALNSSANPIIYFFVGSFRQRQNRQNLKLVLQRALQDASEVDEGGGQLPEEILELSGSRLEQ
MrgX1 ag – agonists of human MrgX1 receptor; Q96LB2; MrgX1-HEK293 cells, Fluo-4 calcium fluorescence, agonist mode; stronger effect = higher value; B-score at 10 µM; 310,000 compounds, 0.44% hits; AID 588627;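 active means calcium response B-score plate-corrected fluorescence ratio at least 3 library SD, with starting fluorescence B-score inside 5 SD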
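Test system: HEK293 cells stably expressing human MrgX1 receptor; Input: fifteen thousand cells per well; Dosing: compound delivered in addition one of three; Schedule: overnight seeding, then 1 h dark dye loading; Technique: Fluo-4 NW calcium fluorescence; Measure: B-scored fluorescence response ratio; Controls: positive and negative controls per plate.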
RGS4 block – human RGS4 inhibition; HEK293 M3R/RGS4 inducible, Fluo-4 calcium flux; stronger effect = higher value; triggered by carbachol at its EC20; 310,000 compounds, 0.45% hits; AID 463165; B-score at 10 µM;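 active means B-score, a plate-corrected calcium signal, over three deviations above library mean, with baseline fluorescence within five deviations of library mean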;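 further: RGS4 expression induced by doxycycline in cells with stable M3 receptor; B-score is computed from the integrated fluorescence ratio over baseline after carbachol; higher B-score means a larger calcium signal and so more RGS4 inhibition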
MrgX1 antagonist – human MrgX1 receptor antagonism, primary screen | 310,000 compounds, 1.3% hits | MRGX1-HEK293 calcium flux, Fluo-4, BAM8-22 antagonism; stronger effect = lower value | AID 588676 | Q96LB2 | B-score at 10 µM;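 active means calcium-response B-score plate-corrected more than 3 library SD below zero, starting fluorescence within 5 deviations, no agonist response on first addition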;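 further: peak minus trough fluorescence over baseline after final BAM8-22 challenge near maximal dose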
RGS4 act – RGS4 potentiation or activation | HEK293 M3R/inducible RGS4, carbachol calcium flux Fluo4; stronger effect = lower value | B-score at 10 µM | 310,000 compounds, 0.92% hits;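 active means B-score of the integrated calcium signal more than 4 SD below the library mean, with starting fluorescence not abnormally high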;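 further: negative B-score means reduced calcium response which marks RGS4 activation or potentiation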
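Detection: kinetic calcium fluorescence imaging with Fluo4-AM dye, 2 µM / Material: HEK293 cells with stable M3R and inducible RGS4 / Schedule: recording 10 s baseline at 1 Hz, 100 s post-agonist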
The depositor's hits bear a star; i = inactive; x = no result shown.

SMILES	MrgX1 allo act	MrgX1 ag	RGS4 block	MrgX1 antagonist	RGS4 act
Cc1nn(-c2ccccc2)c(Cl)c1/C=N/NC(=O)c1ccc(NS(=O)(=O)c2cccs2)cc1	11*	i	i	i	i
CN1CCN(Cc2ccc(Sc3ccc(Cl)cc3)c([N+](=O)[O-])c2)CC1	i	i	i	i	-8.3*
CCOc1ccc(NS(=O)(=O)c2ccc(C(=O)NCC3(N4CCCCC4)CCCCC3)cc2)cc1	i	i	i	-5.6*	i
O=[N+]([O-])c1ccc(CSc2nnc(SCc3ccccc3)s2)cc1	i	i	i	i	-8.3*
Cc1c(Cl)cccc1NC(=O)CSc1ncnc2c1cnn2CCO	i	i	i	i	i
O=[N+]([O-])c1ccc(-c2csc(N3CCCCCC3)n2)cc1	9.1*	i	i	i	i
CCOC(=O)C1(Cc2cccc(Cl)c2)CCCN(C(=O)CCSC)C1 (stereo unspecified)	i	i	i	i	i
COc1ccc(NC(=O)C(Cc2ccccc2)NC(=O)c2ccco2)cc1OC (stereo unspecified)	i	i	i	i	i
CC(C)CC(=O)C1=C(O)C(=O)N(Cc2ccccc2)C1c1ccccc1 (stereo unspecified)	12*	i	i	i	i
COc1cccc(/C=N/NC(=O)C(=O)N2CCCC2)c1O	i	i	i	i	i
O=C1C(=O)N(CCCc2ccccc2)c2ccccc21	i	38*	i	i	i
O=C(COC(=O)c1ccc(CNS(=O)(=O)c2ccc(F)c(Cl)c2)cc1)NC1CCCCCCC1	i	i	i	i	i
Clc1ccccc1CN(Cc1ccccc1)C(c1cccs1)c1nnnn1C1CCCC1 (stereo unspecified)	i	i	i	-5.7*	i
Nc1ccc(/C=C/C(=O)c2ccco2)cc1	i	50*	i	i	i
COc1ccccc1NC(=O)c1sc2nc(N3CCOCC3)c3c(c2c1N)CCCC3	i	i	i	i	i
O=C1COc2ccc(C(=O)/C=C/c3ccccc3)cc2N1	i	33*	i	i	i
CC(C)c1[nH]nc2c1C(Cc1ccccc1)C(C#N)=C(N)O2 (stereo unspecified)	i	i	i	i	-7.6*
CC(C)CN(C(=O)COC(=O)C(C)N1C(=O)c2ccccc2C1=O)c1c(N)n(Cc2ccccc2)c(=O)[nH]c1=O (stereo unspecified)	i	i	i	i	i
CC(=O)Nc1cccc(NC(=O)CSc2nc(=O)n(CCCN3CCOCC3)c3c2CCC3)c1	i	i	i	i	i
Cc1ccc(C(=O)NN2C(=O)/C(=C/c3cn(C)c4ccccc34)SC2=S)cc1	i	i	x	-4.8*	x
COc1cccc(C(=O)NC(=S)Nc2ccc(N3CCCC3)cc2)c1	i	i	i	i	i
CCCCCCCC(=O)NNC(=O)c1ccc([N+](=O)[O-])cc1	7*	i	i	i	i
O=c1c2ccccc2c(/C=N/c2nnc(Cc3ccccc3)s2)c(O)n1-c1ccc(Cl)cn1	16*	i	i	i	i
COc1ccc(/C=N/Nc2snc(SC)c2C#N)cc1OC	i	i	i	i	i
CC(C)n1nc(C(=O)Nc2nnc(SCc3c(Cl)cccc3Cl)s2)c2ccccc2c1=O	i	i	i	-6.2*	i
N#Cc1c(NC(=O)CSc2nc(N)cc(=O)[nH]2)sc2c1CCCCCC2	i	i	i	i	i
Nc1[nH]c2cc([N+](=O)[O-])ccc2c1-c1ccccn1	i	i	i	-7.6*	i
CCCCNC(=S)N/N=C1\C(=O)c2cccc3cccc1c23	i	i	i	i	i
CC1(C(=O)OCC(=O)NNC(=O)COc2ccc(Cl)cc2)CC1(Cl)Cl (stereo unspecified)	i	i	i	i	i
COc1ccc2c(c1)c(C(=O)CN1CCCCC1)c(C)n2C	i	i	i	i	i
